For data set [1], the target named is T1, Androgen receptor (Homo sapiens) (UniProt P10275).
T1 sequence (whole entry): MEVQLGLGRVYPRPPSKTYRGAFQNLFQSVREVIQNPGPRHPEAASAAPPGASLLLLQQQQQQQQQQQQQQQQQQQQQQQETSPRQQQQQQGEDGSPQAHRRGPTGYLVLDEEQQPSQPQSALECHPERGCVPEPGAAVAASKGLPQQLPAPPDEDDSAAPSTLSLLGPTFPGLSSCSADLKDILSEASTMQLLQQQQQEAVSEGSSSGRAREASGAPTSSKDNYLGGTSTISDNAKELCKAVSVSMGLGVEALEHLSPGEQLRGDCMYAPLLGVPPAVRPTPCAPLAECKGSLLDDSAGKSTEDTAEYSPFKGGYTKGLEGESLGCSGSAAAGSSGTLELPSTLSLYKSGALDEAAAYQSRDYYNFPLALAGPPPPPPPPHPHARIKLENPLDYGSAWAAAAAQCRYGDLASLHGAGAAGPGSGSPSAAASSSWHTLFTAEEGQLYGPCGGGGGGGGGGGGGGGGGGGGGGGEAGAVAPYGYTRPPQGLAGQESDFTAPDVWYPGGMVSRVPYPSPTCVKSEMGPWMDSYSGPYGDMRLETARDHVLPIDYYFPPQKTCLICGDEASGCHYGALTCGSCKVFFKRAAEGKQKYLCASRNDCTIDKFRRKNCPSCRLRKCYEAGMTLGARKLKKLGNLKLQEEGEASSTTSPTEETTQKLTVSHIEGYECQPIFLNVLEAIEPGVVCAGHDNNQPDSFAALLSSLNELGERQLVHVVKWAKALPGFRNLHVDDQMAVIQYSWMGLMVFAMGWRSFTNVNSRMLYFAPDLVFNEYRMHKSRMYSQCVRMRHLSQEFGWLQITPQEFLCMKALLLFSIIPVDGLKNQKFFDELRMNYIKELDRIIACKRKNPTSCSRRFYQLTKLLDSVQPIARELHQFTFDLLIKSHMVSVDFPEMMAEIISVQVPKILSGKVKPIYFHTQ
Put plainly: Inhibition of androgen receptor in human LNCAP cells assessed as decrease in PSA mRNA expression at 5 uM by RT-PCR analysis relative to control. It counts as cell-based. The method, boiled down: (§1)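 LNCaP cells grown in RPMI 1640 with 10% FBS at 37°C. Transcript levels measured by real-time RT-PCR with rRNA as the reference gene. Relative RNA calculated from threshold cycles by the comparative Ct method.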

Data set [2] addresses T1, Androgen receptor (Homo sapiens). Put plainly: Inhibition of androgen receptor in human LNCAP cells assessed as decrease in TMPRSS2 mRNA expression at 5 uM by RT-PCR analysis relative to control. It counts as cell-based. In a few lines:
as §1

Data set [3] deals with T2, Androgen receptor (Homo sapiens, UniProt P10275).
T2 sequence (P10275 whole entry): T1 sequence (whole entry)
In words: Displacement of Fluormone AL Green from androgen receptor ligand binding domain (unknown origin) after 4 hrs by fluorescence polarization assay. For orientation: In fluorescence polarisation assays a small probe gives low polarisation when free and higher when bound to something large.

Data set [4] concerns LNCaP. In words: Cytotoxicity against human LNCAP cells at 5.56 to 50 uM after 48 hrs by 7-AAD dye-based flow cytometric analysis. The class given is cell-based. The method, boiled down:
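LNCaP cells (RPMI 1640, 10% FBS, 37°C) exposed to compound for 48 h in 10% FBS medium; 1% DMSO as vehicle control. Viable cell count measured by flow cytometry using 7-AAD viability stain.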
A general note: Flow cytometry measures light scatter and fluorescence of single cells or particles in a stream.

In data set [5] the target is T1, Androgen receptor (Homo sapiens). The following applies: LNCaP, at 0.5 to 3 µM.

The source made the active and inactive calls.

One may read the inhibition as the percentage by which the read-out fell short of the control. What is called IC50 is the concentration needed to halve the response being measured. Consider `O=C(O[C@H]1C(=O)C=CN(C(=O)/C=C/c2ccccc2)[C@@H]1c1ccccc1)c1ccc(F)cc1C(F)(F)F` (racemic), for which the inhibition result in data set [1] and in data set [2] was “Active” throughout. For the same compound, the IC50 in data set [3] amounted to 30.1 µM. Besides, in data set [4], the Activity entry was “Non-toxic”. In data set [5], the inhibition result is “inactive”.

In the case of `CC(C)(C)[Si](C)(C)O[C@H]1C(=O)C=CN(C(=O)C2CC2)[C@@H]1c1ccc2c(c1)OCO2` (racemic), the inhibition in data set [1] and in data set [2] was 90% each time.

For `CC(C)(C)[Si](C)(C)O[C@H]1C(=O)C=CN(C(=O)Cc2ccccc2)[C@@H]1c1ccc2c(c1)OCO2` (racemic), the inhibition in data set [1] and in data set [2] was 90% each time.

`CC(C)(C)[Si](C)(C)O[C@H]1C(=O)C=CN(C(=O)Oc2ccccc2)[C@@H]1c1ccc2c(c1)OCO2` (racemic): the inhibition in data set [1] and in data set [2] was 90% throughout.

With `CC(C)(C)[Si](C)(C)O[C@H]1C(=O)C=CN(C(=O)Oc2ccccc2)[C@@H]1c1ccccc1` (racemic), the inhibition in data set [1] and in data set [2] was 90% in each case.

On to `CC(C)(C)[Si](C)(C)O[C@H]1C(=O)C=CN(C(=O)c2ccc(C(F)(F)F)nc2)[C@@H]1c1ccc2c(c1)OCO2` (racemic), for which the inhibition in data set [1] and in data set [2] was 90% in each case.

In the case of `CC(C)(C)[Si](C)(C)O[C@H]1C(=O)C=CN[C@@H]1c1ccc2c(c1)OCO2` (racemic), the inhibition in data set [1] and in data set [2] was 90% throughout.

Take `CC(C)=C[C@@H]1[C@@H](OC(=O)c2ccc(F)cc2C(F)(F)F)C(=O)C=CN1C(=O)Oc1ccccc1` (racemic): the inhibition result in data set [1] and in data set [2] was “Active” in each case.

For the compound `CC(C)[C@@H]1[C@@H](OC(=O)c2ccc(F)cc2C(F)(F)F)C(=O)C=CN1C(=O)Oc1ccccc1` (racemic), the inhibition result in data set [1] and in data set [2] was “Active” each time.

As for `COc1ccc(C(=O)O[C@H]2C(=O)C=CN(C(=O)/C=C/c3ccccc3)[C@@H]2c2ccccc2)cc1` (racemic), the inhibition entry in data set [1] and in data set [2] was “Active” each time.

Consider `C[C@@H]1[C@@H](OC(=O)c2ccc(F)cc2C(F)(F)F)C(=O)C=CN1C(=O)Oc1ccccc1` (racemic), for which the inhibition result in data set [1] and in data set [2] was “Active” in each case.

For the compound `Cc1csc([C@@H]2[C@@H](O)C(=O)C=CN2C(=O)Oc2ccccc2)c1` (racemic), the inhibition in data set [1] and in data set [2] was 90% in each case.

With `Cc1csc([C@@H]2[C@@H](OC(=O)N(C)c3ccccc3)C(=O)C=CN2C(=O)C2CC2)c1` (racemic), the inhibition in data set [1] and in data set [2] was 90% in each case.

Regarding `Cc1csc([C@@H]2[C@@H](OC(=O)N(C)c3ccccc3)C(=O)C=CN2C(=O)Oc2ccccc2)c1` (racemic), the inhibition in data set [1] and in data set [2] was 90% in each case.

For `Cc1csc([C@@H]2[C@@H](OC(=O)N(C)c3ccccc3)C(=O)C=CN2C(=O)c2ccc(C(F)(F)F)nc2)c1` (racemic), the inhibition in data set [1] and in data set [2] was 90% each time.

Regarding `Cc1csc([C@@H]2[C@@H](OC(=O)c3ccc(F)cc3C(F)(F)F)C(=O)C=CN2C(=O)Oc2ccccc2)c1` (racemic), the inhibition result in data set [1] and in data set [2] was “Active” in each case.

For `Cc1csc([C@H]2NC=CC(=O)[C@@H]2OC(=O)N(C)c2ccccc2)c1` (racemic), the inhibition in data set [1] and in data set [2] was 90% in each case.

In the case of `N#Cc1ccc(C(=O)O[C@H]2C(=O)C=CN(C(=O)/C=C/c3ccccc3)[C@@H]2c2ccccc2)cc1` (racemic), the inhibition entry in data set [1] and in data set [2] was “Active” in each case.

Take `N#Cc1cccc(C(=O)O[C@H]2C(=O)C=CN(C(=O)/C=C/c3ccccc3)[C@@H]2c2ccccc2)c1` (racemic): the inhibition result in data set [1] and in data set [2] was “Active” throughout.

For the compound `O=C(/C=C/c1cccc(C(F)(F)F)c1)O[C@H]1C(=O)C=CN(C(=O)/C=C/c2ccccc2)[C@@H]1c1ccccc1` (racemic), the inhibition entry in data set [1] and in data set [2] was “Active” throughout.

As to `O=C(Cc1ccccc1)O[C@H]1C(=O)C=CN(C(=O)/C=C/c2ccccc2)[C@@H]1c1ccccc1` (racemic), the inhibition result in data set [1] and in data set [2] was “Active” each time.

As for `O=C(O[C@H]1C(=O)C=CN(C(=O)/C=C/c2ccccc2)[C@@H]1c1ccccc1)C1CC1` (racemic), the inhibition result in data set [1] and in data set [2] was “Active” each time.

Consider `O=C(O[C@H]1C(=O)C=CN(C(=O)/C=C/c2ccccc2)[C@@H]1c1ccccc1)c1ccc(Cl)cc1` (racemic), for which the inhibition result in data set [1] and in data set [2] was “Active” each time.

In the case of `O=C(O[C@H]1C(=O)C=CN(C(=O)/C=C/c2ccccc2)[C@@H]1c1ccccc1)c1ccccc1C(F)(F)F` (racemic), the inhibition entry in data set [1] and in data set [2] was “Active” in each case.

Take `O=C(O[C@H]1C(=O)C=CN(C(=O)Oc2ccccc2)[C@@H]1c1cc(F)cc(F)c1)c1ccc(F)cc1C(F)(F)F` (racemic): the inhibition entry in data set [1] and in data set [2] was “Active” in each case.

For `O=C(O[C@H]1C(=O)C=CN(C(=O)Oc2ccccc2)[C@@H]1c1ccc2c(c1)OCO2)c1ccc(F)cc1C(F)(F)F` (racemic), the inhibition result in data set [1] and in data set [2] was “Active” in each case.

With `O=C(O[C@H]1C(=O)C=CN(C(=O)Oc2ccccc2)[C@@H]1c1cccc(-c2ccccc2)c1)c1ccc(F)cc1C(F)(F)F` (racemic), the inhibition result in data set [1] and in data set [2] was “Active” throughout.

Take `O=C(O[C@H]1C(=O)C=CN(C(=O)Oc2ccccc2)[C@@H]1c1ccccc1)c1ccc(F)cc1C(F)(F)F` (racemic): the inhibition entry in data set [1] and in data set [2] was “Active” each time.

With `O=C(O[C@H]1C(=O)C=CN(C(=O)c2ccccc2)[C@@H]1c1ccccc1)c1ccc(F)cc1C(F)(F)F` (racemic), the inhibition in data set [1] and in data set [2] was 90% in each case.

Consider `O=C1C=CN(C(=O)/C=C/c2ccccc2)[C@H](c2ccccc2)[C@H]1O` (racemic), for which the inhibition entry in data set [1] and in data set [2] was “Active” each time.

Take `O=C1C=CN(C(=O)Oc2ccccc2)[C@H](c2ccc(-c3ccccc3)cc2)C1` (racemic): the inhibition in data set [1] and in data set [2] was 90% each time.

As for `O=C1C=CN(C(=O)Oc2ccccc2)[C@H](c2ccc3c(c2)OCO3)[C@H]1O` (racemic), the inhibition in data set [1] and in data set [2] was 90% each time.

In the case of `O=C1C=CN(C(=O)Oc2ccccc2)[C@H](c2cccc(-c3ccccc3)c2)[C@H]1O` (racemic), the inhibition in data set [1] and in data set [2] was 90% each time.

On to `O=C1C=CN(C(=O)Oc2ccccc2)[C@H](c2ccccc2)C1` (racemic), for which the inhibition in data set [1] and in data set [2] was 90% in each case.

As to `O=C1C=CN(C(=O)Oc2ccccc2)[C@H](c2ccccc2)[C@H]1O` (racemic), the inhibition in data set [1] and in data set [2] was 90% each time.

In the case of `O=C1C=CN(C(=O)c2ccccc2)[C@H](c2ccccc2)[C@H]1O` (racemic), the inhibition in data set [1] and in data set [2] was 90% throughout.

`O=C1C=CN[C@H](c2ccccc2)[C@H]1O` (racemic): the inhibition in data set [1] and in data set [2] was 90% throughout.

Source of the values: ChEMBL document CHEMBL2440058, “Synthesis and structure-activity relationship studies of novel dihydropyridones as androgen receptor modulators” (J Med Chem, 2013).
